Measurements reported in ChEMBL document CHEMBL3865821, “Amino substituted benzimidazo[1,2-a]quinolines: Antiproliferative potency, 3D QSAR study and DNA binding properties” (Eur J Med Chem, 2016).
The source made the active and inactive calls. No cut-off for these calls is given here.

What was measured:
[1] = Antiproliferative activity against human MCF7 cells after 72 hrs by MTT assay; type: functional, cell-based; details: MCF7, 72 h
Method in brief: (§1)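 Tumour cells were grown as monolayers in DMEM with 10 % FBS, 2 mM L-glutamine, penicillin and streptomycin at 37 °C under 5 % CO₂. Tenfold dilutions from 10^-8 to 10^-4 M were applied for 72 h, followed by MTT read at 570 nm. IC50 came from linear regression of percentage growth; at least two experiments, quadruplicate points.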

[2] = Antiproliferative activity against human H460 cells after 72 hrs by MTT assay; type: functional, cell-based; details: NCI-H460, 72 h
Method in brief: as §1, with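 “CO₂. They were seeded at 3×10^4 cells/mL (HCT 116, H460) or 5×10^4 cells/mL (MCF-7).” for “CO₂.”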

[3] = Antiproliferative activity against human HCT116 cells after 72 hrs by MTT assay; type: functional, cell-based; details: HCT-116, 72 h; method in brief: as §1
[4] = Antiproliferative activity against human shGFP-fused HMLE cells after 72 hrs by MTT assay; type: cell-based
Method in brief: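 HMLE-shGFP cells were kept in a 1:1 mix of DMEM + 10 % FBS with insulin, hydrocortisone and HuMEC medium at 37 °C, 5 % CO₂. Agents were given as tenfold dilutions from 10^-8 to 10^-4 M for 72 h, then MTT absorbance was read at 570 nm. IC50 was interpolated by linear regression of percentage growth; at least two experiments, each point in quadruplicate.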

[5] = Binding affinity to duplex calf thymus DNA assessed as change in melting temperature at drug/DNA ratio of 0.5 by spectrophotometric analysis
Method in brief: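 Calf-thymus DNA at 20 μM was heated with or without compound at 10 or 20 μM (drug/base-pair ratio 0.5 or 1) in BPE buffer (6 mM Na₂HPO₄, 2 mM NaH₂PO₄, 1 mM EDTA, pH 7.1). A260 was read every minute from 20 to 100 °C, rising 1 °C per min, and ΔTm was derived.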

[6] = Binding affinity to 0.5 to 480 uM of duplex […] (unknown origin) at 0.5 to 540 uM by fluorescence spectroscopic analysis
Method in brief: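 Fluorescent compounds at 10 μM in BPE buffer (pH 7.1) were measured with and without rising calf-thymus DNA. Emission was scanned from 400 to 700 nm. K_sv was taken as the slope of the Stern–Volmer plot F₀/F = 1 + K_sv[ct-DNA].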

[7] = Binding affinity to radiolabeled 265bp DNA (unknown origin) at 0.5 to 50 uM by DNase 1 footprinting analysis
[8] = Binding affinity to duplex calf thymus DNA assessed as change in melting temperature at drug/DNA ratio of 0.1 by spectrophotometric analysis
[9] = tested on: Escherichia coli; experiment: Binding affinity to negatively supercoiled pUC19 DNA assessed as DNA intercalation by measuring generation of positively supercoiled DNA up to 50 uM preincubated for 15 mins followed by human DNA topoisomerase 1 addition measured after 30 mins by agarose gel electrophoresis
Method in brief: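 Supercoiled pUC19 plasmid was treated with human topoisomerase I, alone or with compound, and topoisomers were resolved by agarose gel electrophoresis. Poisoning, seen as nicked plasmid, was assessed on ethidium bromide-containing agarose gels at up to 100 μM compound.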

[10] = Binding affinity to duplex calf thymus DNA assessed as hypsochromic shift at 20 uM by UV/visible spectroscopic analysis
Method in brief: (§2)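 Compound at 20 μM in BPE buffer (pH 7.1) was titrated with calf-thymus DNA at 1–140 μM in a 10 mm quartz cuvette. Spectra were recorded from 240 to 480 nm against a reference cuvette holding DNA at the same concentration.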

[11] = Binding affinity to duplex calf thymus DNA assessed as change in melting temperature at drug/DNA ratio of 0.25 by spectrophotometric analysis
[12] = Binding affinity to duplex calf thymus DNA assessed as induction of negative circular dichroic signal at 1 to 60 uM by circular dichroism analysis
Method in brief: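 Calf-thymus DNA at 50 μM was incubated in BPE buffer with or without compound at 1, 5, 10, 20, 30, 40, 50 and 60 μM. CD spectra were recorded from 480 to 230 nm in a 10 mm cell at 20 °C. The compound alone at 60 μM was checked for intrinsic CD.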

[13] = Binding affinity to duplex calf thymus DNA assessed as bathochromic shift at 20 uM by UV/visible spectroscopic analysis; method in brief: as §2

ΔTm [5]	Activity [6]	Activity [7]	ΔTm [8]	inhibition [9]	Activity [10]	ΔTm [11]	Activity [12]	Activity [13]	Structure (SMILES)	IC50 ([1]; read-out: IC50)	IC50 ([1]; read-out: pIC50 (converted))	IC50 ([2]; read-out: IC50)	IC50 ([2]; read-out: pIC50 (converted))	IC50 ([3]; read-out: IC50)	IC50 ([3]; read-out: pIC50 (converted))	IC50 [4]
									CC(C)Nc1c(C#N)c2nc3ccccc3n2c2ccccc12	20 µM	20 µM	5 µM	5 µM	13 µM	13 µM	
									CC(C)Nc1ccc2c(NC(C)C)c(C#N)c3nc4ccccc4n3c2c1	7 µM	7 µM	21 µM	21 µM	≥ 10 µM	10 µM	
									CCN(CC)c1ccc2c(N(CC)CC)c(C#N)c3nc4ccccc4n3c2c1	22 µM	22 µM	25 µM	25 µM	16 µM	16 µM	
									COc1cc([C@@H]2c3cc4c(cc3[C@@H](O[C@@H]3O[C@@H]5CO[C@@H](C)O[C@H]5[C@H](O)[C@H]3O)[C@H]3COC(=O)[C@H]23)OCO4)cc(OC)c1O [ETOPOSIDE]	1 µM		0.1 µM		5 µM		0.4 µM
									CCCCCCNc1ccc2c(NCCCCCC)c(C#N)c3nc4ccccc4n3c2c1	> 100 µM	> 100 µM	> 100 µM	500 µM	> 100 µM	> 100 µM	
1.2 °C									CNc1ccc2c(NC)c(C#N)c3nc4ccccc4n3c2c1	2 µM	2 µM	≥ 100 µM	100 µM	7 µM	7 µM	
									CCCCCCNc1c(C#N)c2nc3ccccc3n2c2ccccc12	3 µM	3 µM	2 µM	2 µM	4 µM	4 µM	
									CCCCNc1ccc2c(NCCCC)c(C#N)c3nc4ccccc4n3c2c1	5 µM	5 µM	4 µM	4 µM	7 µM	7 µM	
									CN1CCN(c2ccc3cc(C#N)c4nc5ccccc5n4c3c2)CC1	2 µM	2 µM	1 µM	1 µM	0.6 µM	0.6 µM	0.5 µM
									CC1CN(c2ccc3c(N4CC(C)NC(C)C4)c(C#N)c4nc5ccccc5n4c3c2)CC(C)N1 (centres undefined)	1 µM	1 µM	0.8 µM	0.8 µM	0.4 µM	0.4 µM	0.2 µM
20.1 °C	Active	Active	5.1 °C	Active	Active	15.9 °C	Active	Active	N#Cc1c(N2CCNCC2)c2ccc(N3CCNCC3)cc2n2c1nc1ccccc12	1 µM	1 µM	4 µM	4 µM	1.5 µM	1.5 µM	2 µM
									CC(C)CCNc1c(C#N)c2nc3ccccc3n2c2ccccc12	4 µM	4 µM	2 µM	2 µM	5 µM	5 µM	
									CC(C)CNc1ccc2c(NCC(C)C)c(C#N)c3nc4ccccc4n3c2c1	2 µM	2 µM	3 µM	3 µM	2 µM	2 µM	
